TRPC6 activator – mouse TRPC6 channel activators, primary screen, cell-based, HEK293, membrane potential dye | 0.13% of 310,000 active | AID 2550, 2010 | B-score at 10 µM | Short transient receptor potential channel 6 (Mus musculus), Q61143 | HEK293-TRPC6 membrane potential dye fluorescence; stronger effect = higher value;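 active means B-score of the integrated fluorescence ratio above library mean plus 3 SD, and starting fluorescence ratio within library mean plus 5 SD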;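 further: higher score means more depolarization so channel activation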
Target sequence (Q61143 whole entry, looked up): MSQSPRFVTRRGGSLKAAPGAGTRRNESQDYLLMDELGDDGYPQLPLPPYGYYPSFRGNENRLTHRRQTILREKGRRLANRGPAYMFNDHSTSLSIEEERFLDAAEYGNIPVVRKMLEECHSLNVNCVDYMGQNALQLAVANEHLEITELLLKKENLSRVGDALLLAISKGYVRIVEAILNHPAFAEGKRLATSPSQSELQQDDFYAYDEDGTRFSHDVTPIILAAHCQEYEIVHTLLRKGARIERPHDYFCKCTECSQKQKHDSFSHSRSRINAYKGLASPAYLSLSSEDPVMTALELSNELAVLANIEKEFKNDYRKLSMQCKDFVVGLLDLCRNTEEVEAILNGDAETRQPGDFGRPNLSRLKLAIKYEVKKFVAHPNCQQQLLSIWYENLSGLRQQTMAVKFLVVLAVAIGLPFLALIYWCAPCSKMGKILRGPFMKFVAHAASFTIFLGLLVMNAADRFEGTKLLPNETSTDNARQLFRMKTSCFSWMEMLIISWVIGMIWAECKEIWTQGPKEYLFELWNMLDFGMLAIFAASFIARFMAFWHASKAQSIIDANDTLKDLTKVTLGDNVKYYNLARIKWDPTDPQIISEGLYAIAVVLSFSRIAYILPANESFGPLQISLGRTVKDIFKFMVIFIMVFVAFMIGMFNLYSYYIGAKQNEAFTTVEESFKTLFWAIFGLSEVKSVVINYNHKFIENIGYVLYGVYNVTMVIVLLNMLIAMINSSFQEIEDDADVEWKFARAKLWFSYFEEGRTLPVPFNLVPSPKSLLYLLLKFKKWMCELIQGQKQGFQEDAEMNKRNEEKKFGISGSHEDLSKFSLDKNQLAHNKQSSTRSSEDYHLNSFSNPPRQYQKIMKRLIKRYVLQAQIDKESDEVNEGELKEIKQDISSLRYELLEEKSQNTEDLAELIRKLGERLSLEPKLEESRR
TRPC6 inhibitor – mouse TRPC6 channel inhibitors, primary screen, cell-based, HEK293, membrane potential dye; Short transient receptor potential channel 6 (Mus musculus), Q61143; 1.1% of 310,000 active; ACh-evoked depolarization; stronger effect = lower value; B-score at 10 µM; AID 2553, 2010;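 active means B-score under library mean minus 3 SD, initial fluorescence not abnormally high, positive integrated signal ratio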;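 further: B-score derived from integrated fluorescence ratio over the kinetic read; more negative B-score means stronger inhibition of depolarization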
TRPC4 block – inhibitors of mouse TRPC4 channel, primary screen, Fluo4 calcium, HEK293 TRPC4beta/mu-opioid cells; 0.39% of 300,000 active; Short transient receptor potential channel 4 (Mus musculus), Q9QUQ5; B-score at 10 µM; AID 2247, 2010; DAMGO-evoked Fluo4 calcium flux; stronger effect = lower value;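 active means B-score over 3 SD under the library average, no early fluorescence shift, positive overall ratio signal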
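Material: HEK293 cells with stable TRPC4beta plus mu-opioid receptor expression / Probe or stimulus: DAMGO in two steps, submaximal then maximal / Compound: single concentration per test compound / Technique: kinetic Fluo4 fluorescence imaging of calcium influx / Read-out: per-well B score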
TRPC4 agonist – activators of mouse TRPC4 channel, primary screen, Fluo4 calcium, HEK293 TRPC4beta/mu-opioid cells; 0.49% of 310,000 active; B-score at 10 µM; AID 2237, 2010; Short transient receptor potential channel 4 (Mus musculus), Q9QUQ5; Fluo4 calcium fluorescence; stronger effect = higher value;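 active means B-score above 5 SD of library B-scores, and initial fluorescence ratio not above library mean plus 5 SD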;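 further: positive B-score marks a calcium rise read as TRPC4 activation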
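Material: HEK293 stable line with TRPC4beta plus mu-opioid receptor; technique: Fluo4 calcium-sensitive dye fluorescence, kinetic, 1 Hz baseline; timing: Fluo4 dye loading 45 min at room temperature, 110 s recording; controls: assay buffer as low control, maximal DAMGO as high control; read-out: integrated baseline-normalised fluorescence ratio, converted to per-well B score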
TRPC4 potent – positive allosteric modulators of TRPC4, primary screen, cell-based, mouse TRPC4beta, HEK293 mu-opioid, Fluo-4 calcium; Short transient receptor potential channel 4 (Mus musculus), Q9QUQ5; DAMGO EC20, Fluo-4 Ca2+ flux; stronger effect = higher value; B-score at 10 µM; 0.42% of 310,000 active; AID 2227, 2009;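 active means B-score of calcium response area above 5 SD of library B-scores, with initial fluorescence ratio within 5 SD of library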;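 further: B-score of integrated fluorescence ratio over time as area under calcium response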
TRPC4 sel inh 2 – second selectivity test of TRPC6 inhibitors: effect on mouse TRPC4. 42% of 920 active. inhibition, % at 10 µM. HEK293 TRPC4/MOR, membrane potential dye fluorescence; channel activated by saturating DAMGO dose. shares compounds with TRPC6 inhibitor. AID 2776;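 active means compounds whose fluorescence signal differed from control wells by over 3 SD, either direction, in both duplicate plates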
TRPC4 spec – mouse TRPC4 modulation by TRPC6 hits, confirmation, selectivity assay for TRPC6 inhibitor project, cell-based, HEK293 TRPC4/mu-opioid, membrane potential dye; shares compounds with TRPC6 inhibitor; 61% of 920 active; membrane potential fluorescence; activity change, negative = inhibition, % at 10 µM;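 active means rise or fall in signal beyond 3 SD of buffer-only wells in both replicate plates, either sign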;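 further: integrated kinetic ratio of fluorescence range over baseline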
HEK293 MPD ctr 2-1 – nonspecific membrane potential effects, parental HEK293, confirmation, counter-screen for TRPC6 inhibitor project, cell-based, second counter screen; shares compounds with TRPC6 inhibitor; parental HEK293 membrane potential dye fluorescence; maximal acetylcholine challenge after compound addition; signal change vs control, % at 10 µM; 31% of 920 active;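 active means membrane potential signal moving either way by over 3 SD of the maximum-effect control, in both duplicate plates, meaning non-specific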
HEK293 MPD ctr-1 – membrane potential modulation in parental HEK293, confirmation, counter-screen for TRPC6 inhibitor project, cell-based | shares compounds with TRPC6 inhibitor | parental HEK293 membrane potential dye fluorescence | membrane potential signal change, % at 10 µM | 60% of 920 active;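 active means membrane potential signal shifting up or down by more than 3 SD of buffer-only wells, on both duplicate plates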
HEK293 MPD ctr-2 – parental HEK293 membrane potential modulation, confirmation, counter-screen for TRPC6 modulator project, cell-based; membrane potential dye fluorescence; membrane potential signal change, % at 10 µM; 51% of 2,400 active; shares compounds with TRPC6 inhibitor; AID 488924, 2010;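 active means membrane potential signal moves up or down beyond 5 SD from buffer-only wells, on both duplicate plates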
HEK293 MPD ctr 2-2 – parental HEK293 nonspecific activity of TRPC6 modulators, second screen; shares compounds with TRPC6 inhibitor; membrane potential dye fluorescence; after compound, maximal acetylcholine stimulation; inhibition, % at 10 µM; 14% of 2,400 active; AID 488926;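 active means membrane potential signal drops by more than 5 SD from the mean control signal, in both duplicate plates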;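 further: plate controls were acetylcholine ECmax control wells for no effect and buffer only wells for full effect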
TRPC4/MOR mod – TRPC4 modulation by TRPC6 hit compounds, confirmation, selectivity assay for TRPC6 modulator project, cell-based, HEK293 TRPC4/mu-opioid, membrane potential dye, mouse. membrane potential fluorescence. 69% of 2,400 active. shares compounds with TRPC6 inhibitor. percent change from control (negative = decrease, positive = increase), % at 10 µM;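 active means membrane potential signal moved up or down beyond 5 SD of buffer control wells, in both duplicate plates, actives on both sides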;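 further: plate controls were assay buffer wells for no effect and DAMGO maximal-effect wells for full effect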
TRPC4 ctr inh 2 – mouse TRPC4 off-target activity of TRPC6 modulators, second screen. shares compounds with TRPC6 inhibitor. 55% of 2,400 active. inhibition, % at 10 µM. HEK293 TRPC4/mu-opioid, membrane potential dye fluorescence; stimulated with maximal-effect DAMGO;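 active means drop in membrane potential signal beyond 5 SD of the control wells in both duplicate plates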;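 further: TRPC4 counter screen for TRPC6 hits run under conditions tuned for TRPC6 not TRPC4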
TRPC6 inh conf – mouse TRPC6 channel inhibitors, confirmation, HEK293 cells, membrane potential dye, duplicate; AID 488960, 2010; shares compounds with TRPC6 inhibitor; inhibition, % at 10 µM; 43% of 3,300 active; ACh-evoked depolarization;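 active means fluorescence ratio falls more than 5 SD below the full-stimulation control mean, in both duplicate runs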;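 further: integrated fluorescence ratio of peak minus minimum over baseline after agonist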
TRPC6 act confirm – mouse TRPC6 channel activators, confirmation, HEK293 cells, membrane potential dye, duplicate; 11% of 2,800 active; HEK293-TRPC6 membrane potential dye fluorescence, FDSS; activation, % at 10 µM; shares compounds with TRPC6 inhibitor;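 active means ratio signal rise beyond 5 SD above unstimulated control wells' mean, seen in both duplicate runs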;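 further: plate controls were buffer EC0 wells for no effect and acetylcholine ECmax response for full effect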
The depositor's hits bear a star; i = inactive; . = not tested or not shown. Compounds with a hit are over-represented: about 2.3% of the library has one in this group of screens.

SMILES	TRPC6 activator	TRPC6 inhibitor	TRPC4 block	TRPC4 agonist	TRPC4 potent	TRPC4 sel inh 2	TRPC4 spec	HEK293 MPD ctr 2-1	HEK293 MPD ctr-1	TRPC6 inh conf	TRPC6 act confirm	others
Cc1ccc2nc(N=C(N)N)nc(C)c2c1	i	-9.4*	i	i	i	.	.	.	.	37%*	i	HEK293 MPD ctr-2=-196%*;HEK293 MPD ctr 2-2=i;TRPC4/MOR mod=-36%*;TRPC4 ctr inh 2=64%*
CCOC(=O)c1cnc2ccc(Cl)cc2c1NCCN(C)C	i	-6.5*	i	i	i	.	.	.	.	46%*	i	HEK293 MPD ctr-2=-104%*;HEK293 MPD ctr 2-2=i;TRPC4/MOR mod=-18%*;TRPC4 ctr inh 2=49%*
CCOc1cc2c(C#N)c(N3CCNCC3)nc(N)c2c(N)n1	i	-5.9*	i	i	12*	.	.	.	.	38%*	i	HEK293 MPD ctr-2=-194%*;HEK293 MPD ctr 2-2=i;TRPC4/MOR mod=-25%*;TRPC4 ctr inh 2=i
O=C(O)c1ccc(NC(=O)C2(c3ccccc3)CCCC2)cc1	i	i	i	i	i	.	.	.	.	.	.
Cc1cc(NCCN(C)C)n2nc(-c3cccs3)cc2n1	i	-6.8*	i	i	i	.	.	.	.	i	i	HEK293 MPD ctr-2=-272%*;HEK293 MPD ctr 2-2=i;TRPC4/MOR mod=-52%*;TRPC4 ctr inh 2=48%*
CS(=O)(=O)c1ccc(-c2cc(Br)sc2-c2ccc(F)cc2)cc1	i	i	i	i	i	.	.	.	.	.	.
CC(O)[C@H]1CNCCN1CCc1cc(C(F)(F)F)cc(C(F)(F)F)c1 (stereo not given in full)	i	i	i	i	i	.	.	.	.	.	.
CCc1ccc(OCCCCN(C)Cc2ccccc2)cc1	i	i	i	i	i	.	.	.	.	.	.

Source: PubChem BioAssay (Johns Hopkins Ion Channel Center)
